≈ marks a conversion by molar mass, not a printed value. Calls of active or inactive are those of the source. The rule behind the calls is not given here.
Assays:
Rattus norvegicus [1] = assay: Cardiovascular effect in anaesthetized Wistar rat assessed as mean arterial pressure at 40 mg/kg, ip after 30 mins; format: functional, Artery; settings: route intraperitoneal
Method in brief: (§1)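 Adult normotensive Wistar rats (250–300 g) under thiopental (60 mg/kg ip). Right carotid artery cannulated with a heparinised catheter (20 IU/mL in saline, flushed every 30 min) connected to a pressure transducer. Measurement began one hour after surgery. Compound given ip at 40 mg/kg in 0.5% methyl cellulose, with mean arterial pressure read at 0, 15, 30, 45 and 60 min.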

Rattus norvegicus [2] = assay: Effect on heart rate in anesthetized Wistar rat assessed as number of P-Q-intervals at 40 mg/kg, ip after 45 mins by electrocardiography; format: functional; settings: route intraperitoneal
Method in brief: (§2)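 Wistar rats (250–300 g) anaesthetised with thiopental 60 mg/kg ip, then given compound ip at 40 mg/kg in 0.5% aqueous methyl cellulose. ECG recorded by transducer, with heart rate (beats/min) and P–Q, QRS and Q–T intervals (ms) taken at 0, 15, 30, 45 and 60 min after dosing.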

Rattus norvegicus [3] = assay: Vasorelaxation activity […] assessed as inhibition of norepinephrine-induced contraction of aorta ring at 0.1 mg/ml; format: functional
Method in brief: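 Isolated Wistar rat aorta rings in physiological salt solution at 37 °C, gassed 95% O2/5% CO2, isometric tension, 60 min equilibration. After contraction plateau, test compound (0.1 mg/mL) added cumulatively; EC50 (g/mL) derived from cumulative concentration–response curves against norepinephrine.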

Rattus norvegicus [4] = assay: Effect on heart rate in anesthetized Wistar rat assessed as number of beats per minutes at 40 mg/kg, ip after 15 mins by electrocardiography; format: functional; settings: route intraperitoneal; method in brief: as §2
Rattus norvegicus [5] = assay: Effect on heart rate in anesthetized Wistar rat assessed as number of P-Q-intervals at 40 mg/kg, ip after 30 mins by electrocardiography; format: functional; settings: route intraperitoneal; method in brief: as §2
Rattus norvegicus [6] = assay: Effect on heart rate in anesthetized Wistar rat assessed as number of Q-T-intervals at 40 mg/kg, ip after 30 mins by electrocardiography; format: functional; settings: route intraperitoneal; method in brief: as §2
Rattus norvegicus [7] = assay: Effect on heart rate in anesthetized Wistar rat assessed as number of QRS complex at 40 mg/kg, ip after 30 mins by electrocardiography; format: functional; settings: route intraperitoneal; method in brief: as §2
Rattus norvegicus [8] = assay: Effect on heart rate in anesthetized Wistar rat assessed as number of QRS complex at 40 mg/kg, ip after 45 mins by electrocardiography; format: functional; settings: route intraperitoneal; method in brief: as §2
Rattus norvegicus [9] = assay: Effect on heart rate in anesthetized Wistar rat assessed as number of P-Q-intervals at 40 mg/kg, ip after 15 mins by electrocardiography; format: functional; settings: route intraperitoneal; method in brief: as §2
Rattus norvegicus [10] = assay: Cardiovascular effect in anaesthetized Wistar rat assessed as mean arterial pressure at 40 mg/kg, ip after 45 mins; format: functional, Artery; settings: route intraperitoneal; method in brief: as §1
Rattus norvegicus [11] = assay: Effect on heart rate in anesthetized Wistar rat assessed as number of P-Q-intervals at 40 mg/kg, ip after 60 mins by electrocardiography; format: functional; settings: route intraperitoneal; method in brief: as §2
Rattus norvegicus [12] = assay: Effect on heart rate in anesthetized Wistar rat assessed as number of QRS complex at 40 mg/kg, ip after 60 mins by electrocardiography; format: functional; settings: route intraperitoneal; method in brief: as §2
Rattus norvegicus [13] = assay: Antiarrhythmic activity in anaesthetized Wistar rat assessed as decrease in BaCl2-induced cardiac rhythm disturbance at 40 mg/kg, ip 60 mins before arrhythmogen challenge; format: functional, organism-based; set-up: dose 40 mg/kg; settings: Heart
Method in brief: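 Rats (thiopental 60 mg/kg ip anaesthesia) given test compound ip at 40 mg/kg, suspended in 0.5% aqueous methyl cellulose, 60 min before iv barium chloride (32 mg/kg) to evoke arrhythmia. Scored by reduction of rhythm disturbances (premature ventricular beats, ventricular tachycardia, fibrillation) and mortality.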

Rattus norvegicus [14] = assay: Effect on heart rate in anesthetized Wistar rat assessed as number of beats per minutes at 40 mg/kg, ip after 30 mins by electrocardiography; format: functional; settings: route intraperitoneal; method in brief: as §2
Rattus norvegicus [15] = assay: Effect on heart rate in anesthetized Wistar rat assessed as number of Q-T-intervals at 40 mg/kg, ip after 45 mins by electrocardiography; format: functional; settings: route intraperitoneal; method in brief: as §2
Rattus norvegicus [16] = assay: Cardiovascular effect in anaesthetized Wistar rat assessed as mean arterial pressure at 40 mg/kg, ip after 15 mins; format: functional, Artery; settings: route intraperitoneal; method in brief: as §1
Rattus norvegicus [17] = assay: Effect on heart rate in anesthetized Wistar rat assessed as number of Q-T-intervals at 40 mg/kg, ip after 60 mins by electrocardiography; format: functional; settings: route intraperitoneal; method in brief: as §2
Rattus norvegicus [18] = assay: Effect on heart rate in anesthetized Wistar rat assessed as number of Q-T-intervals at 40 mg/kg, ip after 15 mins by electrocardiography; format: functional; settings: route intraperitoneal; method in brief: as §2
Rattus norvegicus [19] = assay: Effect on heart rate in anesthetized Wistar rat assessed as number of beats per minutes at 40 mg/kg, ip after 45 mins by electrocardiography; format: functional; settings: route intraperitoneal; method in brief: as §2
Rattus norvegicus [20] = assay: Effect on heart rate in anesthetized Wistar rat assessed as number of beats per minutes at 40 mg/kg, ip after 60 mins by electrocardiography; format: functional; settings: route intraperitoneal; method in brief: as §2
Rattus norvegicus [21] = organism: Rattus norvegicus; assay: NO release in Wistar rat by Griess reagent assay in presence of L-cysteine relative to control
Rattus norvegicus [22] = assay: Cardiovascular effect in anaesthetized Wistar rat assessed as mean arterial pressure at 40 mg/kg, ip after 60 mins; format: functional, Artery; settings: route intraperitoneal; method in brief: as §1
Rattus norvegicus [23] = assay: Effect on heart rate in anesthetized Wistar rat assessed as number of QRS complex at 40 mg/kg, ip after 15 mins by electrocardiography; format: functional; settings: route intraperitoneal; method in brief: as §2

Row | Structure (SMILES) | EC50 (Rattus norvegicus [3]) [µg/mL] | Activity (Rattus norvegicus [1]) [mmHg] | Activity (Rattus norvegicus [2]) | Activity (Rattus norvegicus [4]) | Activity (Rattus norvegicus [5]) | Activity (Rattus norvegicus [6]) | Activity (Rattus norvegicus [7]) | Activity (Rattus norvegicus [8]) | Activity (Rattus norvegicus [9]) | Activity (Rattus norvegicus [10]) [mmHg] | Activity (Rattus norvegicus [11]) | Activity (Rattus norvegicus [12]) | Activity (Rattus norvegicus [14]) | Activity (Rattus norvegicus [15]) | Activity (Rattus norvegicus [16]) [mmHg] | Activity (Rattus norvegicus [17]) | Activity (Rattus norvegicus [18]) | Activity (Rattus norvegicus [19]) | Activity (Rattus norvegicus [20]) | Activity (Rattus norvegicus [22]) [mmHg] | further results
1 | O=C(CO[N+](=O)[O-])NNC(=O)c1ccc(NCC(O)CN2C(=O)/C(=C/C=C/c3ccccc3)S/C2=N/c2ccccc2)cc1 (centres undefined) | 34.7 (≈ 56.2 µM) | 77.54 | 53.6 | 307.46 | 53.6 | 75.8 | 22.4 | 21.4 | 52.4 | 80.16 | 52.4 | 20.4 | 295.42 | 74.8 | 84.86 | 73.4 | 74.6 | 302.23 | 308.77 | 90.58 | % NO release (Rattus norvegicus [21]): 0.24%; Activity (Rattus norvegicus [23]): 21
2 | O=C(CO[N+](=O)[O-])NNC(=O)c1ccc(NCC(O)CN2C(=O)/C(=C/c3ccc(F)cc3)S/C2=N/c2ccccc2)cc1 (centres undefined) | 49 (≈ 80.5 µM) | 78.92 | 52.4 | 300.28 | 52.2 | 68.6 | 23.6 | 23.2 | 51.7 | 80.53 | 52.2 | 22 | 289.83 | 68.2 | 84.89 | 66.4 | 67.8 | 294.11 | 300.39 | 85.23 | % NO release (Rattus norvegicus [21]): 0.23%; Activity (Rattus norvegicus [23]): 22.8
3 | CC(C)NCC(O)COc1ccc(CC(N)=O)cc1 (centres undefined) [ATENOLOL] | – | 63.44 | – | – | – | – | – | – | – | 65.24 | – | – | – | – | 79.01 | – | – | – | – | 69.93 | –
4 | Cc1ccc(/C=C2\S/C(=N/c3ccccc3)N(CC(O)CNc3ccc(C(=O)NNC(=O)CO[N+](=O)[O-])cc3)C2=O)cc1 (centres undefined) | 28.2 (≈ 46.6 µM) | 79.16 | 52 | 303.44 | 51.2 | 73.4 | 23.6 | 24 | 49.6 | 72.21 | 50.2 | 22.8 | 291.92 | 74.8 | 91.1 | 72.2 | 72.8 | 279.98 | 297.59 | 88.93 | % NO release (Rattus norvegicus [21]): 0.27%; Activity (Rattus norvegicus [23]): 23.2
5 | O=C(CO[N+](=O)[O-])NNC(=O)c1ccc(NCC(O)CN2C(=O)/C(=C/c3cccc([N+](=O)[O-])c3)S/C2=N/c2ccccc2)cc1 (centres undefined) | 141 (≈ 222 µM) | 85.08 | 56.2 | 318.61 | 57.8 | 72.4 | 22.4 | 21.8 | 57 | 85.87 | 55.6 | 20.4 | 295.46 | 71.8 | 87.32 | 70.4 | 71.4 | 302.16 | 315.86 | 90.29 | Activity (Rattus norvegicus [13]): inactive; % NO release (Rattus norvegicus [21]): 0.21%; Activity (Rattus norvegicus [23]): 21.4
6 | COc1cc(/C=C2\S/C(=N/c3ccccc3)N(CC(O)CNc3ccc(C(=O)NNC(=O)CO[N+](=O)[O-])cc3)C2=O)cc(OC)c1OC (centres undefined) | 60.3 (≈ 88.5 µM) | 73.93 | 57.6 | 301.97 | 56.2 | 80.8 | 22 | 23.2 | 55 | 62.69 | 54.8 | 22.8 | 293.35 | 82.2 | 82.81 | 83.8 | 79.6 | 277.12 | 291.2 | 81.25 | % NO release (Rattus norvegicus [21]): 0.32%; Activity (Rattus norvegicus [23]): 21.2

Further lines, with some results ahead:

Row | EC50 (Rattus norvegicus [3]) [µg/mL] | Structure (SMILES) | Activity (Rattus norvegicus [1]) [mmHg] | Activity (Rattus norvegicus [2]) | Activity (Rattus norvegicus [4]) | Activity (Rattus norvegicus [5]) | Activity (Rattus norvegicus [6]) | Activity (Rattus norvegicus [7]) | Activity (Rattus norvegicus [8]) | Activity (Rattus norvegicus [9]) | Activity (Rattus norvegicus [10]) [mmHg] | Activity (Rattus norvegicus [11]) | Activity (Rattus norvegicus [12]) | Activity (Rattus norvegicus [14]) | Activity (Rattus norvegicus [15]) | Activity (Rattus norvegicus [16]) [mmHg] | Activity (Rattus norvegicus [17]) | Activity (Rattus norvegicus [18]) | Activity (Rattus norvegicus [19]) | Activity (Rattus norvegicus [20]) | Activity (Rattus norvegicus [22]) [mmHg] | further results
7 | 32.4 (≈ 53.3 µM) | O=C(CO[N+](=O)[O-])NNC(=O)c1ccc(NCC(O)CN2C(=O)/C(=C/c3ccc(O)cc3)S/C2=N/c2ccccc2)cc1 (centres undefined) | 68.96 | 56.2 | 290.03 | 56 | 76 | 21.4 | 22.4 | 55.2 | 63.34 | 54.8 | 20.6 | 272.68 | 77.2 | 79.52 | 74.4 | 74.8 | 258.51 | 278.31 | 77.31 | Activity (Rattus norvegicus [13]): Active; % NO release (Rattus norvegicus [21]): 0.3%; Activity (Rattus norvegicus [23]): 20.4
8 | 45.7 (≈ 75.4 µM) | O=C(CO[N+](=O)[O-])NNC(=O)c1ccc(NCC(O)CN2C(=O)/C(=C/c3ccccc3O)S/C2=N/c2ccccc2)cc1 (centres undefined) | 72.44 | 54.6 | 298.24 | 54.2 | 74.4 | 22.4 | 23.4 | 51.4 | 64.32 | 52.8 | 20.8 | 291.85 | 75.4 | 82.91 | 72.8 | 73.2 | 279.28 | 294.57 | 76.24 | Activity (Rattus norvegicus [13]): Active; % NO release (Rattus norvegicus [21]): 0.29%; Activity (Rattus norvegicus [23]): 21.2
9 | 34.7 (≈ 58.7 µM) | O=C(CO[N+](=O)[O-])NNC(=O)c1ccc(NCC(O)CN2C(=O)/C(=C/c3ccccc3)S/C2=N/c2ccccc2)cc1 (centres undefined) | 62.21 | 54.2 | 292.18 | 53.6 | 63.2 | 21.2 | 20.6 | 52.2 | 67.54 | 55.4 | 21.6 | 269.11 | 84.6 | 78.67 | 86.2 | 81.8 | 276.83 | 291.8 | 71.29 | Activity (Rattus norvegicus [13]): Active; % NO release (Rattus norvegicus [21]): 0.33%; Activity (Rattus norvegicus [23]): 19.4
